The text below walks through data of ChEMBL document CHEMBL1133479 (J Med Chem, 2000).

Assay [1] concerns the target T1, Melatonin receptor type 1B (Homo sapiens, UniProt P49286).
T1 sequence (P49286 whole entry): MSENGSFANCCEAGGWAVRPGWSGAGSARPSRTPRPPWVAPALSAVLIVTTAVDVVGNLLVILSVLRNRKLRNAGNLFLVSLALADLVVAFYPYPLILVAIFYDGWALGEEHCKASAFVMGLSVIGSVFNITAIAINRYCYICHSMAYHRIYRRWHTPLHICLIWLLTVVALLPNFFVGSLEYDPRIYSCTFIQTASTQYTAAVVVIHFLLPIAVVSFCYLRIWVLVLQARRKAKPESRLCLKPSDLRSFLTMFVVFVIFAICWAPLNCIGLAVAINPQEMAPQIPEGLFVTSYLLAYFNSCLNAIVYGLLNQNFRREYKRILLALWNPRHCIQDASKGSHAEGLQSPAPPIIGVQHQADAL
The experiment in a line: Binding affinity for melatonin receptor type 1B, expressed in HEK293 cells (2-[125I]iodomelatonin is used as radioligand). The assay is classed as cell-based.

For assay [2], the target named is Melatonin receptor type 1A (Homo sapiens, UniProt P48039). Put plainly: Binding affinity for human melatonin receptor type 1A, expressed in HEK293 cells (2-[125I]iodomelatonin is used as radioligand). Format: cell-based.
The target of the next assay is Melatonin receptor (Gallus gallus, UniProt P49288+P51050+P49285). Put plainly: Binding affinity is evaluated for chicken brain melatonin receptor using 2-[125I]iodomelatonin as radioligand.
Assay [3] in a line: Melanophore aggregation of the dermal melanocytes of Xenopus laevis tadpoles with regard to melatonin (=1). Format: functional.
A short description of assay [4]: Melanophore aggregation of the dermal melanocytes of Xenopus laevis tadpoles. The assay is classed as functional.
Assay [5] can be described thus: Percentage of maximum effect observed with regard to that of melatonin (100%). Format: functional. The method, boiled down:
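Tadpole skin-lightening assay (melanophore index, 5 concentrations, 15 min exposure).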

A short description of assay [6]: compound is evaluated for melanophore aggregation of the dermal melanocytes of Xenopus laevis tadpoles with regard to melatonin (=1). The assay is classed as functional.

Melatonin receptor type 1A, sequence (P48039 whole entry): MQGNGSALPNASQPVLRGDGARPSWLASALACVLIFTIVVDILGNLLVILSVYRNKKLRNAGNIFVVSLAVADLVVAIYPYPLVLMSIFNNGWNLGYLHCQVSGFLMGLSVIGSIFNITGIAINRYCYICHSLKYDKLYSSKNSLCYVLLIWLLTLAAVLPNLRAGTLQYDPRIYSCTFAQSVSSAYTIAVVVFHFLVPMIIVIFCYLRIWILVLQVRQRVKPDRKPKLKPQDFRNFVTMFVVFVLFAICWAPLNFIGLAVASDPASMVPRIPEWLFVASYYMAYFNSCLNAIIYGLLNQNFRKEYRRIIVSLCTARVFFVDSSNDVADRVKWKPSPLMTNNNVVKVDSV

In the case of `COc1ccc2cccc3c2c1C(CNC(C)=O)C3` (configuration not stated), the results for the Ki (in assay [1]; in assay [2]; at Melatonin receptor) were 0.12 nM, 0.12 nM and 2.95 nM, respectively. In assay [3], this molecule had a Potency of 1.33. In addition, the EC50 (as a rule, the concentration that produces a half-maximal response) in assay [4] stood at 5.08 nM.
With `CCCC(=O)NCCC1CCc2cccc3ccc(OC)c1c23` (configuration not stated), the Ki (usually a measure of affinity in units of concentration, obtained from inhibition or displacement) at Melatonin receptor is listed as 0.43 nM.
Turning to `CC(=O)NCC1CCc2cccc3cccc1c23` (configuration not stated), the Ki in assay [1] turned out to be 0.22 nM; in assay [2], 1.2 nM; on Melatonin receptor, 5.5 nM.
For `CCC(=O)NCC1CCc2c(OC)ccc3ccc(OC)c1c23` (configuration not stated), the Ki worked out at 0.153 nM in assay [1], 0.012 nM in assay [2] and 0.011 nM at Melatonin receptor.
Consider `COc1ccc2cccc3c2c1CCC3CNC(C)=O` (configuration not stated), for which the Ki was 0.41 nM in assay [1], 0.8 nM in assay [2] and 0.9 nM on Melatonin receptor. This molecule also gave a Potency in assay [3] of 0.11. Further, the EC50 in assay [4] is 57.8 nM.
In the case of `COc1ccc2ccc(OC)c3c2c1CCC3CNC(C)=O` (configuration not stated), the results for the Ki (in assay [1]; in assay [2]; on Melatonin receptor) were 0.145 nM, 0.015 nM and 0.054 nM, respectively. In assay [3], the Potency turned out to be 271.6. In assay [4], this molecule returned an EC50 of 0.025 nM.
In the case of `COc1ccc2cccc3c2c1C(CCNC(C)=O)CC3` (configuration not stated), the inhibition constant (Ki) came to 0.39 nM in assay [1], 0.1 nM in assay [2] and 24.4 nM at Melatonin receptor. In assay [3], this molecule returned a Potency of 0.007. For the same molecule, in assay [4], the midpoint of the response, the EC50, lay at 428 nM.
Regarding `CC(=O)NCCC1Cc2cccc3cccc1c23` (configuration not stated), the results for the Ki (in assay [1]; in assay [2]; at Melatonin receptor) were 3.83 nM, 6.5 nM and 123.3 nM, respectively. Further, in assay [5], the Effect is below 50%. In assay [4], this molecule showed an EC50 above 1000 nM.
`CCCC(=O)NCC1CCc2c(OC)ccc3cccc1c23` (stereo in doubt; 13c): the Ki is 0.11 nM in assay [1], 0.45 nM in assay [2] and 0.36 nM on Melatonin receptor. In addition, the Potency in assay [6] is given as 13.3. The same molecule had an EC50 in assay [4] of 1.61 nM.
Regarding `CCCC(=O)NCC1CCc2cccc3cccc1c23` (configuration not stated), the inhibition constant Ki in assay [1] was found to be 0.18 nM; at Melatonin receptor, 3.2 nM.
For the molecule `COc1ccc2cccc3c2c1CCC3CNC(=O)C1CC1` (configuration not stated), the Ki in assay [1] came out at 0.79 nM; in assay [2], 0.95 nM; on Melatonin receptor, 4.6 nM.
`COc1ccc2ccc(OC)c3c2c1CCC3CCNC(=O)C1CC1` (configuration not stated): the Ki came to 1.59 nM in assay [1], 0.66 nM in assay [2] and 11.2 nM at Melatonin receptor.
`CCCC(=O)NCC1CCc2c(OC)ccc3ccc(OC)c1c23` (single isomer, unassigned; (-)) returned a Ki at Melatonin receptor of 0.034 nM.
As to `CCCC(=O)NCCC1Cc2cccc3ccc(OC)c1c23` (configuration not stated), the Ki in assay [1] stood at 0.34 nM; in assay [2], 0.37 nM; on Melatonin receptor it was 2.4 nM.
For the molecule `CCCC(=O)NCCC1CCc2c(OC)ccc3ccc(OC)c1c23` (configuration not stated), the Ki worked out at 0.19 nM in assay [1], 0.057 nM in assay [2] and 0.14 nM at Melatonin receptor. Moreover, the Potency in assay [3] is 37.7. This molecule also displayed an EC50 in assay [4] of 0.18 nM.
Turning to `CC(=O)NCC1Cc2cccc3cccc1c23` (configuration not stated), the inhibition constant Ki in assay [1] was found to be 0.51 nM; in assay [2], 4.24 nM; at Melatonin receptor, 36.1 nM. In addition, the Effect in assay [5] is below 50%. The molecule further had an EC50 in assay [4] above 1000 nM.
`COc1ccc2cccc3c2c1CCC3CCNC(=O)C1CC1` (configuration not stated): the Ki in assay [1] amounted to 13.2 nM; in assay [2], 1.89 nM; on Melatonin receptor, 43.4 nM.
With `COc1ccc2cccc3c2c1CCC3CCNC(C)=O` (configuration not stated), the figures for the Ki (in assay [1]; in assay [2]; at Melatonin receptor) were 11.8 nM, 8.9 nM and 145 nM, respectively. The molecule further displayed an Effect in assay [5] of 50%. The same molecule returned an EC50 in assay [4] above 1000 nM.
Turning to `CCCC(=O)NCC1CCc2cccc3ccc(OC)c1c23` (configuration not stated), the Ki in assay [1] was 0.069 nM; in assay [2] it was 0.008 nM; on Melatonin receptor, 0.02 nM. The same molecule yielded a Potency in assay [3] of 84.8. Moreover, the response in assay [4] was half-maximal at 0.08 nM (EC50).
In the same order, the values of `COc1ccc2cccc3c2c1C(CNC(C)=O)CC3` (configuration not stated) are 0.094 nM, 0.01 nM, 0.04 nM, 67.9 and 0.1 nM.
As for `CCC(=O)NCC1Cc2cccc3cccc1c23` (configuration not stated), the figures for the Ki (in assay [1]; in assay [2]; on Melatonin receptor) were 0.22 nM, 2.65 nM and 14.3 nM, respectively.
The like results for `CCC(=O)NCCC1Cc2cccc3cccc1c23` (configuration not stated) were, in that order, 1.86 nM, 4.34 nM and 101.8 nM.
For the molecule `COc1ccc2ccc(OC)c3c2c1CCC3CNC(=O)C1CC1` (configuration not stated), the figures for the Ki (in assay [1]; in assay [2]; at Melatonin receptor) were 0.26 nM, 0.026 nM and 0.13 nM, respectively.
For the molecule `CCCC(=O)NCC1CCc2c(OC)ccc3cccc1c23` (stereo in doubt; 13c (+)), the Ki in assay [1] amounted to 4.07 nM; in assay [2] it was 2.9 nM; on Melatonin receptor, 21.7 nM.
On to `CCCC(=O)NCC1CCc2c(OC)ccc3cccc1c23` (single isomer, unassigned; (-)), for which the results for the Ki (in assay [1]; in assay [2]; at Melatonin receptor) were 0.068 nM, 0.11 nM and 0.8 nM, respectively.
For `CCCC(=O)NCC1CCc2c(OC)ccc3ccc(OC)c1c23` (stereo in doubt; 15c), the Ki was 0.1 nM in assay [1], 0.016 nM in assay [2] and 0.07 nM at Melatonin receptor. The molecule further yielded a Potency in assay [3] of 1697. Besides, the midpoint of the response in assay [4], the EC50, lay at 0.004 nM.
Regarding `COc1ccc2cccc3c2c1C(CCNC(C)=O)C3` (configuration not stated), the values for the Ki (in assay [1]; in assay [2]; on Melatonin receptor) were 0.59 nM, 0.41 nM and 2.7 nM, respectively. For the same molecule, the Effect in assay [5] was found to be 50%. The EC50 in assay [4] was above 1000 nM.
Take `CCCC(=O)NCC1Cc2cccc3cccc1c23` (configuration not stated): the results for the Ki (in assay [1]; in assay [2]; on Melatonin receptor) were 0.093 nM, 0.79 nM and 4.3 nM, respectively. In assay [5], this molecule displayed an Effect below 50%. Moreover, a half-maximal effect in assay [4] (EC50) was put at 26 nM.
On to `CCC(=O)NCC1CCc2c(OC)ccc3cccc1c23` (configuration not stated), for which the results for the Ki (in assay [1]; in assay [2]; at Melatonin receptor) were 0.13 nM, 0.19 nM and 0.7 nM, respectively.
As to `CCCC(=O)NCC1Cc2cccc3ccc(OC)c1c23` (single isomer, unassigned; (-)), the Ki in assay [1] was 0.034 nM; in assay [2], 0.03 nM; on Melatonin receptor it was 0.15 nM.
Take `COc1ccc2cccc3c2c1C(CCNC(=O)C1CC1)C3` (configuration not stated): the Ki in assay [1] came to 41.8 nM; in assay [2], 10 nM; at Melatonin receptor it was 97.1 nM.
On to `O=C(NCC1Cc2cccc3cccc1c23)C1CC1` (configuration not stated), for which the results for the Ki (in assay [1]; in assay [2]; at Melatonin receptor) were 0.57 nM, 1.06 nM and 40.5 nM, respectively.
Take `COc1ccc2cccc3c2c1C(CNC(=O)C1CC1)C3` (configuration not stated): the results for the Ki (in assay [1]; in assay [2]; at Melatonin receptor) were 0.31 nM, 1.32 nM and 3.8 nM, respectively.
In the case of `COc1ccc2ccc(OC)c3c2c1CCC3CCNC(C)=O` (configuration not stated), the results for the Ki (in assay [1]; in assay [2]; on Melatonin receptor) were 0.55 nM, 0.2 nM and 3.6 nM, respectively. The molecule also displayed a Potency in assay [3] of 2.5. Besides, the EC50 in assay [4] was found to be 2.65 nM.
For the molecule `CCC(=O)NCCC1Cc2cccc3ccc(OC)c1c23` (configuration not stated), the Ki was 0.24 nM in assay [1], 0.22 nM in assay [2] and 4.75 nM on Melatonin receptor.
In the case of `CCCC(=O)NCC1CCc2c(OC)ccc3ccc(OC)c1c23` (single isomer, unassigned; (+)), the inhibition constant Ki at Melatonin receptor was found to be 0.31 nM.
For the molecule `CCC(=O)NCC1Cc2cccc3ccc(OC)c1c23` (configuration not stated), the Ki in assay [1] is 0.085 nM; in assay [2], 0.1 nM; on Melatonin receptor it was 0.9 nM.
Regarding `CCCC(=O)NCCC1Cc2cccc3cccc1c23` (configuration not stated), the Ki in assay [1] came to 1.86 nM; in assay [2], 6.41 nM; at Melatonin receptor it was 73.7 nM.
At Melatonin receptor, `CCCC(=O)NCCC1CCc2c(OC)ccc3cccc1c23` (configuration not stated) displayed a Ki of 28.1 nM.
As for `O=C(NCCC1Cc2cccc3cccc1c23)C1CC1` (configuration not stated), the Ki is 16.2 nM in assay [1], 6.48 nM in assay [2] and 399 nM at Melatonin receptor.
`CCCC(=O)NCC1Cc2cccc3ccc(OC)c1c23` (single isomer, unassigned; (+)): the Ki in assay [1] was 7.4 nM; in assay [2], 3.9 nM; at Melatonin receptor it was 4.3 nM.
With `CCC(=O)NCCC1CCc2c(OC)ccc3ccc(OC)c1c23` (configuration not stated), the results for the Ki (in assay [1]; in assay [2]; at Melatonin receptor) were 0.55 nM, 0.07 nM and 0.8 nM, respectively.
The like results for `CCC(=O)NCCC1CCc2c(OC)ccc3cccc1c23` (configuration not stated) were, in that order, 4.03 nM, 2.08 nM and 31.7 nM.
Regarding `CCCC(=O)NCC1Cc2cccc3ccc(OC)c1c23` (stereo in doubt; 20c), the Ki is 0.35 nM in assay [1], 0.37 nM in assay [2] and 0.16 nM on Melatonin receptor. In addition, in assay [3], the Potency was 14.7. Further, the EC50 in assay [4] came out at 0.46 nM.
The molecule `COc1ccc2cccc(CCNC(C)=O)c2c1` [AGOMELATINE] returned a Potency in assay [3] of 0.8. In assay [4], this molecule displayed an EC50 of 0.53 nM.
